Laboratory results: PubChem BioAssay
Results filed as inconclusive are left out. The source made the active and inactive calls.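 The calls were made as follows, unless noted: active = inhibition over a set limit, the all-compound mean plus 3 SD, in both replicate runs; inconclusive = over that limit in just one replicate run; inactive = at or under that limit in both runs.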

Columns and labels:
[1] = S. cerevisiae growth inhibition in permissive medium (OD615), pilot counter-assay for S. cerevisiae lifespan shortening project, permissive growth control (AID 705;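 active = growth inhibition above 25% in both replicates, a cutoff set 3 SD above the mean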); details: OD615, 24 h, at 10 µM, stronger effect = higher value
Outline: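 Test system: Saccharomyces cerevisiae strain carrying genetically modified DeaD replicative-lifespan system; buffer or medium: SC raffinose/galactose permissive medium; dosing: one dose 10 µM, DMSO 0.25% final; times: 24 h exposure, 30 °C; measured by: OD at 615 nm; read-out basis: growth inhibition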

[2] = S. cerevisiae growth inhibition in restrictive medium, OD615, pilot screen, restrictive growth control, yeast lifespan reduction project (AID 706;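 active = growth inhibition above a set limit, 3 SD over mean compound inhibition, in both replicates, cut at about 43% in these data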;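 also: modified DeaD lifespan yeast strain shifted to restrictive glucose medium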); details: OD615, 48 h, at 10 µM, stronger effect = higher value
Outline: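 material = engineered S. cerevisiae DeaD strain | buffer or medium = glucose-based CSMM-D restrictive medium | dosing = one concentration, 10 µM final, 0.25% DMSO | schedule = 4 h pre-growth plus 48 h compound exposure, 30 °C | detection = OD615 absorbance reading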

[3] = doxorubicin toxicity protection in MRP-1 cells – H69AR cells, CellTiter-Glo, duplicate, MRP-1 activator project, pilot screen (AID 807;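 active = viability increase at or above a cutoff of the median across tested compounds plus 3 SD, cut at about 8.5% in these data, passing the limit was not always enough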;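 also: compound pretreatment 18-22 h then 72 h combined with doxorubicin; 0% = doxorubicin alone and 100% = vehicle without doxorubicin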); details: H69AR viability with doxorubicin, CellTiter-Glo luminescence; at 10 µM; stronger effect = higher value
[4] = viability of HCT116 without oncogenic beta-catenin – human colon tumor cells, pilot screen (AID 823;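 active = cell viability at or below a set limit in both duplicate runs, the limit being the all-compound median minus 4 SD, cut at about 23% in these data, passing the limit was not always enough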;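 also: 0% = wells killed by 20 µM Hyamine and 100% = untreated DMSO cell wells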); details: HCT116 beta-catenin knockout viability, CellTiter-Glo, 60 h; at 10 µM; stronger effect = lower value
[5] = viability of PTEN-null HCT116 cells – cell-based, HCT116 clonal line, CellTiter-Glo, pilot screen (AID 824;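 active = viability at or below 27.92% in each of two runs, the all-compound median minus 4 SD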;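 also: 0% = 20 µM Hyamine control and 100% = vehicle cell control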); details: HCT116 PTEN-deleted viability, 60 h, at 10 µM, stronger effect = lower value
[6] = RAM pathway blockade in budding yeast – dse1pr::URA3 reporter, 5-FOA selection, pilot screen (AID 869);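 also: 0% = DMSO wells with no growth and 100% = 10 µM 1-NA-PP1 with full growth; RAM network block rescues cells from 5-FOA so hits raise OD615 growth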; details: S. cerevisiae dse1pr::URA3 5-FOA growth, OD615, 2 d; at 10 µM; stronger effect = higher value; strain carries analog-sensitive mutant Cbk1 kinase
[7] = RAM signaling pathway blockade in yeast – S. cerevisiae, Pdr1DBD-CYC8 efflux-inhibited sensitized strain, primary screen (AID 1298;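 active = RAM network inhibition above 8.4% in each of two replicates, 3 SD over the compound average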;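 also: 0% = DMSO untreated cells without growth and 100% = 10 µM 1-NA-PP1 full growth; higher means more yeast growth rescued from 5-FOA killing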); details: S. cerevisiae cbk1-as DSE1-URA3 strain, 5-FOA growth OD615, 2 d; at 50 µM; stronger effect = higher value

Cn1c(Cn2c(=O)sc3ccccc32)nnc1SCC(=O)Nc1ccccc1F
inactive: growth inhibition [1] -5.34% | growth inhibition [2] -10% | viability increase [3] -1.11% | viability [4] 104% | viability [5] 99.4% | inhibition [6] 1.62% | RAM network inhibition [7] 9.24%

NC(=O)C1CCN(C(=O)C2CCN(S(=O)(=O)c3ccccc3)CC2)CC1
inactive: growth inhibition [1] -2.18% | growth inhibition [2] 12.3% | viability increase [3] -1.4% | viability [4] 102% | viability [5] 105% | inhibition [6] 1.06% | RAM network inhibition [7] 0.84%

CCc1ccc(NC(=O)CN(c2ccc3c(c2)OCO3)S(=O)(=O)c2c(C)noc2C)cc1
inactive: growth inhibition [1] -16.8% | growth inhibition [2] -11.4% | viability increase [3] 0.12% | viability [4] 85.5% | viability [5] 80.5% | inhibition [6] 3.38% | RAM network inhibition [7] 9.54%

Cc1ccc(CNC(=O)C2CCCN(c3nc4ccccc4o3)C2)cc1 (configuration not stated)
inactive: growth inhibition [1] -20.4% | growth inhibition [2] -13.5% | viability increase [3] 1.29% | viability [4] 101% | viability [5] 98.9% | inhibition [6] 0.85% | RAM network inhibition [7] 5.43%

COc1ccccc1C1C=C(c2ccccc2)Nc2nnnn21 (configuration not stated)
inactive: growth inhibition [1] -4.73% | growth inhibition [2] 4.88% | viability increase [3] -0.25% | viability [4] 72.2% | viability [5] 83.7% | inhibition [6] 0.05% | RAM network inhibition [7] 5.5%

CC1CCCN(c2nc3c(c(=O)[nH]c(=O)n3C)n2Cc2ccccc2Cl)C1 (configuration not stated)
inactive: growth inhibition [1] -15.4% | growth inhibition [2] -35.9% | viability increase [3] -5.4% | viability [4] 84.9% | viability [5] 81% | inhibition [6] 0.485% | RAM network inhibition [7] 9.1%

CCc1noc2c1/C(=N\O)CC(c1ccccc1)C2 (configuration not stated)
inactive: growth inhibition [1] 0.555% | growth inhibition [2] 4.22% | viability increase [3] 2.87% | viability [4] 83.3% | viability [5] 84.8% | inhibition [6] 1.78% | RAM network inhibition [7] -1.18%

O=C(NC1CCCCC1)C(c1ccccc1)N1CCC2(CC1)OCCO2 (configuration not stated)
inactive: growth inhibition [1] 0.86% | growth inhibition [2] 6.33% | viability increase [3] -4.79% | viability [4] 97.6% | viability [5] 95.5% | inhibition [6] 1.5% | RAM network inhibition [7] 1.43%

O=C(CCSCCC(=O)NCc1ccco1)NCc1ccco1
inactive: growth inhibition [1] 3.59% | growth inhibition [2] 10.5% | viability increase [3] -1.12% | viability [4] 89% | viability [5] 96% | inhibition [6] 0.745% | RAM network inhibition [7] 6.5%

COc1ccc(C2CCCN2C(=O)Nc2ccc(F)cc2)cc1OC (configuration not stated)
inactive: growth inhibition [1] -6.66% | growth inhibition [2] -5.24% | viability increase [3] 1.33% | viability [4] 98.8% | viability [5] 88.2% | inhibition [6] 2.6% | RAM network inhibition [7] 3.45%

CC(=O)/C(C(=N)N1CCN(C(c2ccccc2)c2ccccc2)CC1)=C(\C)O
inactive: growth inhibition [1] -2.42% | growth inhibition [2] -7.72% | viability increase [3] -2.93% | viability [4] 102% | viability [5] 91.2% | inhibition [6] -0.395% | RAM network inhibition [7] 2.41%

O=C(CCCN1C(=O)c2ccccc2C1=O)Nc1ccccc1C(=O)N1CCOCC1
inactive: growth inhibition [1] -5.06% | growth inhibition [2] 2.61% | viability increase [3] 0.44% | viability [4] 102% | viability [5] 103% | inhibition [6] 0.11% | RAM network inhibition [7] 3.36%

O=C1c2cccc3cccc(c23)C(=O)N1c1nccs1
inactive: growth inhibition [1] -1.67% | growth inhibition [2] 0% | viability increase [3] 0.23% | viability [4] 104% | viability [5] 106% | inhibition [6] 1.98% | RAM network inhibition [7] 6.64%

O=C(N1CCN(c2ccc(F)cc2)CC1)C12CC3CC(CC(C3)C1)C2
inactive: growth inhibition [1] -15.7% | growth inhibition [2] -5.23% | viability increase [3] -0.18% | viability [4] 84.1% | viability [5] 83.6% | inhibition [6] 0.94% | RAM network inhibition [7] 11.5%

O=C(c1ccc(Br)o1)N1CCN=C1SCc1cccnc1
inactive: growth inhibition [1] -14.4% | growth inhibition [2] -6.34% | viability increase [3] 2.52% | viability [4] 90.4% | viability [5] 87.6% | inhibition [6] 2.11% | RAM network inhibition [7] 3.23%

OCCNc1nc(Nc2ccccc2)nc(Nc2ccccc2)n1
inactive: growth inhibition [1] 14% | growth inhibition [2] 4.96% | viability increase [3] -1.23% | viability [4] 95.8% | viability [5] 94% | inhibition [6] -0.245% | RAM network inhibition [7] -1.3%

Cc1ccc(CSc2nc3c(c(=O)[nH]c(=O)n3C)n2CCC(C)C)cc1
inactive: growth inhibition [1] -2.01% | growth inhibition [2] -11.3% | viability increase [3] -7.6% | viability [4] 53.1% | viability [5] 51.2% | inhibition [6] 4.83% | RAM network inhibition [7] 7.58%

CS(=O)(=O)Nc1ccccc1Oc1ccccc1
inactive: growth inhibition [1] -4.92% | growth inhibition [2] 2.56% | viability increase [3] -0.66% | viability [4] 97.5% | viability [5] 92.8% | inhibition [6] -0.23% | RAM network inhibition [7] -0.46%

CC(=O)Oc1ccc(N2C(=O)C3C(C2=O)C2(C)C=CC3(C)O2)cc1 (configuration not stated)
active: growth inhibition [1] 95.1% | growth inhibition [2] 100%
inactive: viability increase [3] -1.26% | viability [4] 99% | viability [5] 98.4% | inhibition [6] 2.16% | RAM network inhibition [7] 0.09%

CCOc1ccc2nc(N3CCC(C(=O)N4CCN(c5ccccn5)CC4)CC3)sc2c1
inactive: growth inhibition [1] -4.53% | growth inhibition [2] -8.55% | viability increase [3] -6.17% | viability [4] 50.9% | viability [5] 55.7% | inhibition [6] -0.605% | RAM network inhibition [7] 2.36%

COc1ccc(C(=O)Nc2cc(=O)n(C)c(=O)n2C)cc1OC
inactive: growth inhibition [1] -0.79% | growth inhibition [2] 6.3% | viability increase [3] -1.84% | viability [4] 104% | viability [5] 94.2% | inhibition [6] 1.09% | RAM network inhibition [7] -1.14%

CC1(C)CCCC2=C1CC1C(=O)N(Cc3cccnc3)C(=O)C1C2 (configuration not stated)
inactive: growth inhibition [1] -6.32% | growth inhibition [2] -10.3% | viability increase [3] -0.2% | viability [4] 82.2% | viability [5] 86.7% | inhibition [6] 1.11% | RAM network inhibition [7] 4.53%

CCOc1ccc(OCC)c(S(=O)(=O)NCc2ccc3c(c2)OCO3)c1
inactive: growth inhibition [1] -9.29% | growth inhibition [2] -2.62% | viability increase [3] -2.97% | viability [4] 95.1% | viability [5] 96.5% | inhibition [6] 1.52% | RAM network inhibition [7] 5.31%

COc1ccc(S(=O)(=O)NCCSc2ccc(C)cc2)cc1OC
inactive: growth inhibition [1] 1.08% | growth inhibition [2] 1.66% | viability increase [3] -2.26% | viability [4] 85.8% | viability [5] 86.1% | inhibition [6] 1.18% | RAM network inhibition [7] 2.65%

CCOC(=O)C1CCCN(C(=O)C2CCCN(S(=O)(=O)c3ccc4c(c3)oc(=O)n4C)C2)C1 (configuration not stated)
inactive: growth inhibition [1] -4.01% | growth inhibition [2] -0.98% | viability increase [3] 0.99% | viability [4] 92.2% | viability [5] 94.5% | inhibition [6] 0.445% | RAM network inhibition [7] -0.53%

Cn1c(=O)oc2cc(S(=O)(=O)N3CCC(C(=O)NCc4cccs4)CC3)ccc21
inactive: growth inhibition [1] -3.54% | growth inhibition [2] 4.04% | viability increase [3] -0.3% | viability [4] 95.1% | viability [5] 90.2% | inhibition [6] 0.335% | RAM network inhibition [7] 1.5%

COc1ccc(C)cc1NC(=O)CSc1nnc(-c2ccc(C)cc2)o1
inactive: growth inhibition [1] -8.71% | growth inhibition [2] 30.3% | viability increase [3] 1.15% | viability [4] 91.9% | viability [5] 86.8% | inhibition [6] 2.09% | RAM network inhibition [7] 5.49%

COc1ccc(-c2nnc(NC(=O)c3ccccc3C)o2)cc1
active: viability [5] 25.3%
inactive: growth inhibition [1] -8.78% | growth inhibition [2] -11.7% | viability increase [3] -2.73% | viability [4] 27.6% | inhibition [6] 1.86% | RAM network inhibition [7] 0.11%

Cc1c(C(=O)NCC(C)C)sc2nc(-c3ccc(F)cc3)cn12
inactive: growth inhibition [1] -13.9% | growth inhibition [2] -12% | viability increase [3] 1.99% | viability [4] 111% | viability [5] 103% | inhibition [6] 2.99% | RAM network inhibition [7] 10.7%

COc1ccc(Cl)cc1S(=O)(=O)N1CCN=C1C
inactive: growth inhibition [1] 1.52% | growth inhibition [2] -3.21% | viability increase [3] -2.75% | viability [4] 90.8% | viability [5] 90% | inhibition [6] 0.03% | RAM network inhibition [7] 7.99%

O=C(Cn1c(=O)sc2ccccc21)N1CCOCC1
inactive: growth inhibition [1] -1.21% | growth inhibition [2] -4.46% | viability increase [3] -1.06% | viability [4] 95.5% | viability [5] 102% | inhibition [6] 0.485% | RAM network inhibition [7] 0.67%

COc1cccc(C2CC(c3ccc(Cl)cc3)n3nc(N)nc3N2)c1 (configuration not stated)
inactive: growth inhibition [1] -3.76% | growth inhibition [2] 1.46% | viability increase [3] 0.04% | viability [4] 100% | viability [5] 91.1% | inhibition [6] 1.63% | RAM network inhibition [7] 7.39%

Cc1ccc(C)c(SCC(=O)OCC(=O)c2ccco2)c1
inactive: growth inhibition [1] -21.2% | growth inhibition [2] -14.6% | viability increase [3] -3.35% | viability [4] 88.9% | viability [5] 91.6% | inhibition [6] 0.705% | RAM network inhibition [7] 2.26%

CCCOc1ccc(S(=O)(=O)NCc2ccc(OC)cc2)cc1
inactive: growth inhibition [1] -0.685% | growth inhibition [2] -1.88% | viability increase [3] -1.41% | viability [4] 103% | viability [5] 103% | inhibition [6] 0.925% | RAM network inhibition [7] 7.26%

COc1ccc2[nH]c(C)c(CCN3C(=O)C4CC=CCC4C3=O)c2c1 (configuration not stated)
inactive: growth inhibition [1] -14.4% | growth inhibition [2] -15.3% | viability increase [3] 0.77% | viability [4] 105% | viability [5] 89.2% | inhibition [6] 0.55% | RAM network inhibition [7] 2.77%

C=CCSc1nnc2c(n1)OC(c1cccnc1)Nc1ccccc1-2 (configuration not stated)
inactive: growth inhibition [1] 8.11% | growth inhibition [2] 13.7% | viability increase [3] -2.34% | viability [4] 95.5% | viability [5] 88% | inhibition [6] 1.75% | RAM network inhibition [7] 1.38%
